MC4R barr agon: agonists of human melanocortin 4 receptor (MC4R) beta-arrestin; U2OS MC4R beta-arrestin complementation, luminescence; percent of melanotan II response, DMSO zero; activation, % at 8.9 µM; hit rate 0.98% among 360,000;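 active = activation above a per-plate cutoff, the mean activation of sample wells on that plate plus 3 SD, cut at about 8% in these data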
ATG4B inhibitor: ATG4B (human) cysteine protease inhibition; ATG4B cleavage of LC3-PLA2, NBD-HPC fluorescence, 1 h; Q9Y4P1; AID 504462; hit rate 0.51% among 340,000; inhibition, % at 8.33 µM; in the data active = inhibition above about 40%
Target sequence (Q9Y4P1 whole entry, looked up): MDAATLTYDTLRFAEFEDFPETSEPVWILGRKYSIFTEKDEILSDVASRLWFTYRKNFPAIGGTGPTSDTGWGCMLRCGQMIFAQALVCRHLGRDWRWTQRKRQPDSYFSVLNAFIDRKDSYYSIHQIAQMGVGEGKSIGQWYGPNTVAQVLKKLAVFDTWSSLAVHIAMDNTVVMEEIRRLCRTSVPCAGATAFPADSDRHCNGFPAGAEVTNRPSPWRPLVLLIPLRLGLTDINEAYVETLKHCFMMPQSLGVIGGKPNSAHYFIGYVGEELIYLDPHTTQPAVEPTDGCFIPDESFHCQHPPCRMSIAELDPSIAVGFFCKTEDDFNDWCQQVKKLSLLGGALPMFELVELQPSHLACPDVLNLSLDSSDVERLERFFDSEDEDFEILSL
MPTP block: inhibitors of mitochondrial permeability transition pore | isolated mouse mitochondria, Ca2+ swelling absorbance, 30 min | inhibition, % at 10 µM | hit rate 1.4% among 360,000;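 active = inhibition of 50% or more, scaled per plate between neutral and stimulator controls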
SMARCA2 act: SMARCA2 function activation, primary screen; MG213 cells, MMTV-luciferase reporter, dexamethasone, overnight; hit rate 1% among 370,000; AID 652017; activation, % at 9.1 µM; in the data active = activation above about 7.8%
MC4R antag cAMP: blocks human MC4R cAMP signaling. P32245. MC4R-expressing cells, MTII-stimulated cAMP, LANCE TR-FRET. inhibition, % at 6.5 µM. hit rate 0.48% among 360,000. AID 540295;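 active = inhibition above its plate's cutoff, the mean of tested wells on that plate plus 3 SD, cut at about 29% in these data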
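Test system: U2OS cells stably expressing human melanocortin 4 receptor (MC4R); also added: Melanotan II challenge; compound: 6.5 µM single dose; timing: 30-min compound preincubation, 1-h Melanotan II challenge, 1-h detection, room temperature; signal: Eu-cAMP/anti-cAMP TR-FRET, emission 671 nm; repeats: one well per compound, no replicates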
SMARCA2 conf: confirmation of SMARCA2 (BRM) function activators; AID 652260; hit rate 30% among 3,500; shares compounds with SMARCA2 act; activation, % at 9.1 µM; MG213 cells, MMTV-luciferase with dexamethasone, luminescence, overnight; MG213 cells expressing E1A, Rb sequestered; DMSO wells 0%, reference activator 100%;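 active = activation above its plate's cutoff, the mean activation of tested wells plus 3 SD, cut at about 7.9% in these data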
GAL4-VP16 Luc: activates GAL4-VP16 luciferase, flagging SMARCA2 activator hits; hit rate 41% among 3,500; HEK293 GAL4-VP16 pG5luc reporter, luciferase luminescence; scaled: DMSO wells 0%, SAHA wells 100%; AID 686939; shares compounds with SMARCA2 act; activation, % at 9.1 µM;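 active = activation above the solvent-only control well mean plus 3 SD, averaged across control plates, cut at about 5.2% in these data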
Hits are given with their value; n = inactive; x = no result given. Only some compounds are listed: those with a hit (about 4.1% of all), similar ones and a draw of the others.

SMILES | MC4R barr agon | ATG4B inhibitor | MPTP block | SMARCA2 act | MC4R antag cAMP | SMARCA2 conf | GAL4-VP16 Luc
Cc1cc(C)cc(NS(=O)(=O)c2c(C(=O)N3CCOCC3)c(C)n(C)c2C)c1 | n | n | n | 10 | n | n | n
O=C(O)[C@@H]1[C@@H]2C[C@@H]2CN1c1ncccc1[N+](=O)[O-] | n | n | n | 9.9 | n | n | n
COCCCNC(=S)Nc1cc(C)c(C)cc1C | n | n | n | 8.6 | n | n | n
Cc1nnc(N/N=C\c2ccc(-c3cccc(C(=O)O)c3)o2)n1N | n | n | n | 9.1 | n | n | n
COC(=O)[C@]12C[C@H](CC(=O)NCCC(C)C)C(=O)N(CCC3=CCCCC3)C1=C[C@H](C1CCCC1)O[C@@H]2C | x | x | x | n | x | x | x
CC1(C)CC(NC(=O)c2cc(Cl)ccc2Cl)CC(C)(C)N1 | n | n | n | 10 | n | n | n
COc1ccccc1CCn1cnc(-c2ccc(Br)cc2)c1CC(C)C | x | x | x | n | x | x | x
COc1cc(-c2cc(NC=O)c3ncc(-c4cccc(C(=O)N(C)C)c4)n3c2)cc(OC)c1OC | n | x | n | n | n | x | x
CC(=O)Oc1oc(-c2ccccc2)nc1/C=N/c1ccccn1 | n | n | n | 8.1 | n | n | 8.1
CC(=O)Nc1cccc(/C(C)=N/Nc2ccc(S(=O)(=O)Nc3ccccc3C(=O)O)cc2[N+](=O)[O-])c1 | n | n | n | n | n | x | x
Nc1nc(SCc2ccccn2)c2ncn(C3CCCC3)c2n1 | n | n | n | 8.2 | n | n | n
COC(=O)CNc1c(-c2ccccc2)nc2ccc(Br)cn12 | n | n | n | 14 | n | 11 | 6.8
O=C(O)CSCC(=O)Nc1ccc(-c2nc3ccccc3s2)cc1 | n | n | n | n | n | x | x
COc1cc(C#Cc2ccc3cc(CCO)oc(=O)c3c2)cc(OC)c1 | n | n | n | n | n | x | x
CC(=O)Nc1cccc(-c2cc(-c3c(Cl)cccc3Cl)no2)c1 | n | n | n | n | n | x | x
Cc1ccc(NC(=S)N2CCC(c3nc4ccccc4s3)CC2)cc1C | n | n | n | n | n | x | x
CC(=O)c1cc(-c2ccccc2)n(CC(=O)NCc2ccc(F)cc2)c1C | x | x | x | n | x | x | x
COc1cc(N)c(Cl)cc1C(=O)OCC(=O)N1c2ccccc2NC(=O)C1(C)C | n | n | n | 9.1 | n | n | n
CCc1ccc2[nH]c(=O)c(CN(Cc3ccccc3)Cc3nnnn3Cc3ccco3)cc2c1 | n | n | n | n | n | x | x
O=C(NN=C1CCCCCCCCCCC1)c1ccccc1F | n | n | n | 17 | n | n | n
Clc1ccc(Nc2nc(C3CC3)cs2)cc1 | n | n | n | 8.2 | n | n | 7.1
COc1ccccc1OCc1cc(C(=O)N(C)CCC2CCCCO2)no1 (stereo unspecified) | n | n | n | 11 | n | n | 11
O=C(CSc1nnc(-c2ccccc2)n1-c1ccc(Cl)cc1)Nc1ccc(OCc2ccccc2)cc1 | x | x | x | n | x | x | x
Cn1cnc([N+](=O)[O-])c1S(=O)(=O)Oc1ccccc1 | n | n | n | 20 | n | n | 6.3
Cc1ccc(Nc2nc3ccccc3c(=O)[nH]2)cc1C | n | n | n | n | n | x | x
SMILES | MC4R barr agon | ATG4B inhibitor | MPTP block | SMARCA2 act | MC4R antag cAMP | SMARCA2 conf | GAL4-VP16 Luc
Cc1cc2c([nH]c3ccccc32)c2c1OC(C)(C)C=C2 | n | n | n | 8.3 | n | 14 | 7.9
CCOC(=O)c1c(NC(=O)CSc2nnc(N)s2)sc(C)c1-c1ccc(C)cc1 | n | n | n | n | n | x | x
COC(=O)[C@]12C[C@H](CC(=O)NCCCCc3ccccc3)C(=O)N(CCc3ccc(OC)c(OC)c3)C1=C[C@H](COCc1ccccc1)O[C@@H]2C | x | x | x | n | x | x | x
CC(C)CN1C(=O)C[C@@]2(C(=O)N(C)c3ccc(NC(=O)c4cc(F)ccc4F)cc32)C1c1ccccc1 (stereo partly specified) | x | x | x | n | x | x | x
COc1cc(C(=O)c2cocc2C(=O)c2ccc3c(c2)OCO3)cc(OC)c1OC | n | n | n | 9.0 | n | n | 6.3
CCOC(=O)C1(Cc2cccc(OC)c2)CCN(CC=C(C)C)CC1 | n | n | n | n | n | x | x
CC(C)(C)c1ccc(-c2nnc(SCC(=O)NC3CC3)o2)cc1 | n | n | n | 9.0 | n | n | 5.5
CSc1oc(-c2ccco2)nc1S(=O)(=O)c1ccc(C)cc1 | n | n | n | 9.2 | n | n | n
Cc1cc(C)c(S(=O)(=O)c2cccc(Cl)c2)c(=O)[nH]1 | n | n | n | 11 | n | n | n

Screens deposited in PubChem by several laboratories.
